Usually IC50 stands for the point on the concentration scale where inhibition reaches its midpoint.

Molecules are shown by their SMILES.

Assay [1] is described as follows: Inhibition of enoyl reductase (unknown origin). More on the design: species or system Homo sapiens.
Assay [2] can be described thus: Inhibition of ketoreductase (unknown origin). More on the design: species or system Homo sapiens.
Assay [3] in a line: Inhibition of dehydratase (unknown origin). More on the design: species or system Homo sapiens.
A short description of assay [4]: Inhibition of thioesterase (unknown origin). On the set-up: species or system Homo sapiens.
Assay [5] addresses Fatty acid synthase (Homo sapiens, UniProt P49327). In words: Inhibition of full length recombinant human FASN using acetyl-CoA/malonyl-CoA as substrate preincubated for 60 mins followed by substrate addition and measured after 90 mins in presence of NADPH. Summed up:
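Full-length recombinant human FASN. CoA released is detected as a fluorescent conjugate with the coumarin maleimide CPM. IC50 is the mean of at least two separate runs.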

Fatty acid synthase, sequence (P49327 whole entry): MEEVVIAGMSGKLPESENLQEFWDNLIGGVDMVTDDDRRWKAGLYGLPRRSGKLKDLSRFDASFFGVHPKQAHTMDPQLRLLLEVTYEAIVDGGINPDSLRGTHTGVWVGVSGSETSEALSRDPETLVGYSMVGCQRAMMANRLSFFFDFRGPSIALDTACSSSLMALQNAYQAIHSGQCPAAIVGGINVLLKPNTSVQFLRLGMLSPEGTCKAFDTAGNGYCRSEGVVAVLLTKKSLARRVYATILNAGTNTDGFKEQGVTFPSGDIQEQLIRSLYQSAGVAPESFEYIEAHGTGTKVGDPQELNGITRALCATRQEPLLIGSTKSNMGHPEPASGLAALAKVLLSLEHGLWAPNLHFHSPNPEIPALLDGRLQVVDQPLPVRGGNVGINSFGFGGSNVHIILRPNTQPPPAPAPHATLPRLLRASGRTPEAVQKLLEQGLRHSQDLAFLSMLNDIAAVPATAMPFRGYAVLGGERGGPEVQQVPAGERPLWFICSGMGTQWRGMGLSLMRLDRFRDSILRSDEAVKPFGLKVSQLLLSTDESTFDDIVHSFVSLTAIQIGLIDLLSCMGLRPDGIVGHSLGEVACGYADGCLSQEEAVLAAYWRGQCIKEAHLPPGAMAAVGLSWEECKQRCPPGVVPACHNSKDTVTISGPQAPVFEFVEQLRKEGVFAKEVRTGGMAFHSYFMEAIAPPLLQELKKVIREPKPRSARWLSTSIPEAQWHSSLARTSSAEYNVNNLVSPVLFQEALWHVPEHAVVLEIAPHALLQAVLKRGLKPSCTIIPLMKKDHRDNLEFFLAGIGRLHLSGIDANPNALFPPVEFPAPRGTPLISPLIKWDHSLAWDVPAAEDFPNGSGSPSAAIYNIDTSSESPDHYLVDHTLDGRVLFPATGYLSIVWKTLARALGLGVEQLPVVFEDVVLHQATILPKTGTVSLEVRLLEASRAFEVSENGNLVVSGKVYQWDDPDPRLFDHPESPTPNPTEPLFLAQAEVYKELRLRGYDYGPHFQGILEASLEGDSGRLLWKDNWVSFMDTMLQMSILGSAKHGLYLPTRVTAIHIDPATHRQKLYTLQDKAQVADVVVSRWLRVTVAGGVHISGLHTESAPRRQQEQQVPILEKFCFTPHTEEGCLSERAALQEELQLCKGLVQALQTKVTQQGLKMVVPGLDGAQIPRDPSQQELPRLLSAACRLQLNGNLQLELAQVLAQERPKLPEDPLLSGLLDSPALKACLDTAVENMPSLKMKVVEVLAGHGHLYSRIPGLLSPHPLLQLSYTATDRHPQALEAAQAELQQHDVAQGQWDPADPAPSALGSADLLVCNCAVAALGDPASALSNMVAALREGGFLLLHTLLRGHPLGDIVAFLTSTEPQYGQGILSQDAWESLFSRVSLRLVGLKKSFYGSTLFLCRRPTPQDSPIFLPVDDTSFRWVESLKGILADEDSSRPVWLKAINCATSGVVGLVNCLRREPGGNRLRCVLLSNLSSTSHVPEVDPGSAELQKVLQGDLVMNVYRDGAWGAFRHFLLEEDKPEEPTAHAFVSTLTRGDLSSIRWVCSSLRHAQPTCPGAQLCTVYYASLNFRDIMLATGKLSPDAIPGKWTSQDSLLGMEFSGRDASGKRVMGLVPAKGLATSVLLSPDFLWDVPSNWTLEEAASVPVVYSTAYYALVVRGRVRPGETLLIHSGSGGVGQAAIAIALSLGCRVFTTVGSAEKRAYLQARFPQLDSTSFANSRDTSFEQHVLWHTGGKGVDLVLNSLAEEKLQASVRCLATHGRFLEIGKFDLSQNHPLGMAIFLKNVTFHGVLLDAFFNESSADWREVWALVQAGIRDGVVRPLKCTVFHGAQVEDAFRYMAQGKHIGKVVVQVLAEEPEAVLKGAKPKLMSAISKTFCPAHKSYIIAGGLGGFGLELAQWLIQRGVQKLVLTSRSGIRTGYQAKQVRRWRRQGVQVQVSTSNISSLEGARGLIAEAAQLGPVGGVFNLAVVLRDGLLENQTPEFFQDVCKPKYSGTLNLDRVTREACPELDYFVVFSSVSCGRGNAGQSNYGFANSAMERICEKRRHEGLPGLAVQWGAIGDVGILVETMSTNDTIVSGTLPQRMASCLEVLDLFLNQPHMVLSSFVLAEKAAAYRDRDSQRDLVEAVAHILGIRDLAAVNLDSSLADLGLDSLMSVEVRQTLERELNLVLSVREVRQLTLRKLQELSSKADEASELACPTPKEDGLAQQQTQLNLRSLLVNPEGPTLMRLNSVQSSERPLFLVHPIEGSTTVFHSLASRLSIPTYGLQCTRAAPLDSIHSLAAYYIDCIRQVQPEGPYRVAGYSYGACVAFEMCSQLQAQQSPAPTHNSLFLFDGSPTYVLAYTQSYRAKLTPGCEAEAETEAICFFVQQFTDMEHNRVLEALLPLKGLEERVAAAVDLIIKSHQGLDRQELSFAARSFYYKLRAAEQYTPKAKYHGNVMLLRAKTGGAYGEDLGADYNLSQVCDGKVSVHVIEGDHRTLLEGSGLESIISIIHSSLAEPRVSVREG

On to `O=C(c1ccc(-c2ccccc2)cc1)N1CCN(C(=O)C2CCCO2)CC1` (racemic), for which the IC50 in assay [1] was over 50 µM; in assay [2], 1.8 µM; in assay [3] it was over 50 µM; in assay [4] it was over 50 µM; in assay [5], 1.14 µM.

The values above are taken from ChEMBL document CHEMBL4400560, “Discovery and optimization of novel piperazines as potent inhibitors of fatty acid synthase (FASN)” (Bioorg Med Chem Lett, 2019).
